Source: the EternaBench riboswitch data

Tested on: MS2 coat protein
Assay: apparent Kd, MS2 coat protein; higher = weaker binding; RNA-MaP array; tryptophan 2.4 mM where present
Method in brief: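 In 100 mM Tris-HCl pH 7.5, 80 mM KCl, 4 mM MgCl2, BSA, DTT, yeast tRNA and Tween-20, SNAP-549-labelled MS2 coat protein was titrated from 0.7 or 1.5 nM, doubling to 3 µM, over designs transcribed by stalled E. coli RNA polymerase on Illumina sequencing-chip clusters. This was done first without ligand, then with ligand held constant. After green signal was normalised to red-channel RNA signal and control-cluster median Fmax, the apparent Kd was taken as the median of filtered per-cluster binding-curve fits.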

[1] = designed as: OFF switch for tryptophan, no ligand
[2] = ligand present: tryptophan, designed as: OFF switch for tryptophan
[3] = designed as: ON switch for tryptophan, no ligand
[4] = ligand present: tryptophan, designed as: ON switch for tryptophan

Sequence	apparent Kd [1]	apparent Kd [2]	apparent Kd [3]	apparent Kd [4]
GAGUAGAGGACGGCCGCCACUAAACAUGAGGAUCACCCAUGUCGUGAUCCGUUACCUAGAGUAGAUAGGACCGGGUCAUAUAGUC	26.4 nM	21.3 nM	–	–
AUAAUUGGGUUAAUUAGUUUUAGGUCCAGUCGAGGACCGGUACGGCCGCCACUCGUUCCGAGAUACAUGAGGAUCACCCAUGUUA	32.9 nM	34.1 nM	–	–
GAGCGCGUGGACUGGCGUGCUCCGCUCCGUCGAGGACCGGUACGGCCGCCACUCGACAUGAGGAUCACCCAUGUGUGCGCUCGCG	51.5 nM	96.3 nM	–	–
GCAUCCUAGUCGGCCGCCACUGCAACAUGAGGAUCACCCAUGUCAGGCCUCAUGUGUCCUGGUAGCAGGACCGGGACUAGGAUGC	–	–	36.8 nM	29.2 nM
GACGCAUGAGUUGUAAAAGCUCAUGGGUCGCGAGGACCGGUACGGCCGCCACUCGGCUGUACAUGAGGAUCACCCAUGUCAGGGU	–	–	275 nM	580 nM
UAAACUACACAUGAGGAUCACCCAUGUGGCCGAGGACCGGUACGGCCGCCACUCGUGUGUUAAUAAAAGAACUGCAAGGUUCUGU	–	–	350 nM	84 nM
GCUAGGUCAUCGGCCGCCACUAACGAUGGCUCCAACAUGAGGAUCACCCAUGUGCCACAUGCGCAUAGGACCGGGAUGACCUAGC	–	–	13 nM	10.5 nM
ACGUUGUAGUCGGCCGCCACUGUUUUCAUGUUCAACAUGAGGAUCACCCAUGUACCUUUUUUUAUCAGGACCGGGACGUAUUCGA	–	–	93.2 nM	40.7 nM
AAUGUGAAGGCGGCCGCCACUGAUAAUAGACAUGAGGAUCACCCAUGUAUAAAUCCUCAAUAAGACAGGACCGGGCCAUCUACGU	105 nM	123 nM	–	–
AGCACAUGAGGAUCACCCAUGUGUCGGUACCGAGGACCGGUACGGCCGCCACUCGCAGGACAUGAGGAUCACCCAUGUGCCGCCG	–	–	25.1 nM	25.4 nM
UAAUGCAGGUCGGCCGCCACUACAAACAUGAGGAUCACCCAUGUAGUUACUGGGUGAAGUGGCAGUAGGACCGGGACCUGCAUAA	–	–	289 nM	342 nM
AAGACAUGAGGAUCACCCAUGUCGUGUGAACGAGGACCGGUACGGCCGCCACUCGUUUGAAAAUAAACGAAUGCGGCCUGGGAAA	11 nM	14.2 nM	–	–
UUAUAUACUACGGCCGCCACUGAACAUGAGGAUCACCCAUGUAAUGUUCAGACGUCUUUAGACGACAGGACCGGGUAGAAUUAAA	–	–	119 nM	109 nM
UAAUCCGGUCCUCGAUAAUCCUCAUGUAAACGAGGACCGGUACGGCCGCCACUCGAUAACAUGAGGAUCACCCAUGUAAUAAUAA	89.5 nM	46.5 nM	–	–
CUACAUUUGUAGAAACCGGUCAACAAUAAUCGAGGACCGGUACGGCCGCCACUCGAUGUAAAAUAAACAUGAGGAUCACCCAUGU	–	–	18.1 nM	19.3 nM
UAUUAUCAGUCGGCCGCCACUGACACAUGAGGAUCACCCAUGUAAUUUGGGUUAUAUAUAAAUUACAGGACCGGGACAAAGGCUA	358 nM	295 nM	–	–
UGGGUCGGAUGAGUAAAUUGUCGGACUCAUCGAGGACCGGUACGGCCGCCACUCGGUUGUACAUGAGGAUCACCCAUGUCAGGGU	–	–	364 nM	223 nM
UAACAUGAGGAUCACCCAUGUUUGAAGGAACGAGGACCGGUACGGCCGCCACUCGACGAGUGGAUGAGAAGUGGGAUAGUGUGCU	–	–	13.2 nM	13.8 nM
UAACAUGAGGAUCACCCAUGUAUACUAAGUCGAGGACCGGUACGGCCGCCACUCGAAAUUGAAGAAUUGGCGGUAAAUGUAAGUA	12.2 nM	12.5 nM	–	–
UUAUAUACUACGGCCGCCACUGAACAUGAGGAUCACCCAUGUAAUGUUCAGAUUUUUUUUUUUUACAGGACCGGGUAGAAUUAAA	–	–	159 nM	133 nM

Sequence	apparent Kd [1]	apparent Kd [2]	apparent Kd [3]	apparent Kd [4]
UACAUGAGGAUCACCCAUGUCCCAUGUGAACGAGGACCGGUACGGCCGCCACUCGACCGAGGCGGCACAUGAGGAUCACCCGCAU	–	–	736 nM	1580 nM
AAUCAUGGAAACAUGACAUGAGGAUUACUCCGAGGACCGGUACGGCCGCCACUCGCGAGGAGGCGGACAUGAGGAUCACCCAUGU	–	–	185 nM	40.2 nM
UACUUGCUGACGGCCGCCACUAGAACAUGAGGAUCACCCAUGUACCUGGUCCUUCAUGGGUGGACUAGGACCGGGUCAGCAAGAU	339 nM	549 nM	–	–
UCGGGCAUAGCGGCCGCCACUGUUUGGCGUGCGGAUGACGGAACAUGAGGAUCACCCAUGUUGUUUAGGACCGGGCUUGCGUCGU	13.2 nM	15.2 nM	–	–
AUACAUGAGGAUCACCCAUGUGAUGGCCGGCGAGGACCGGUACGGCCGCCACUCGUGAUCCGUCCUGAAAGCAAAGCUCCCAGCA	–	–	55.2 nM	122 nM
GGCACAUAGUCGGCCGCCACUACUAACACCUCAGACAACAUGAGGAUCACCCAUGUUCCAGAGUGUAGGACCGGGACUAUGUGCC	–	–	11.6 nM	10.5 nM
CCAUAAGUACCGGUCCUCAGAUCCUCAUGACGAGGACCGGUACGGCCGCCACUCGAAACAUGAGGAUCACCCAUGUAAUAAUAUU	27.9 nM	21 nM	–	–
UGCAUUAUACAUGGAUCACCCAUGUAGACACGAGGACCGGUACGGCCGCCACUCGGAAGAGGAAACAUGAGGAUCACCCAUGUGA	–	–	78.5 nM	78.2 nM
AAUAAACAUGAGGAUCACCCAUGUAGGGUGCGAGGACCGGUACGGCCGCCACUCGGGUGAAAACAUGAGGAUCACCCAUGUAAAA	200 nM	363 nM	–	–
AGCAACAAGUCGGCCGCCACUCAAUAAACAUGAGGAUCACCCAUGUAAAUAACAUGAUAAUAAUAGAGGACCGGGACAGUUGCAU	–	–	14.4 nM	13 nM
GGUUACUCUACGGCCGCCACUGAUUAUUUAUAGUCCUGUACAUAAACAUGAGGAUCACCCAUGUACAGGACCGGGUAGUGUAACC	–	–	34.9 nM	35.6 nM
GGGACUAGAUCGGCCGCCACUGAUGGGACAUGAGGAUCACCCAUGUACGAAGUGAUCCAAUAAAUCAGGACCGGGAUCACUUGUA	125 nM	225 nM	–	–
GCAUCCUAGUCGGCCGCCACUGCAACAUGAGGAUCACCCAUGUCUGCAUCUUCAUGAUGCAGUAGCAGGACCGGGACUAGGAUGC	–	–	185 nM	20.2 nM
GCAUCCUAGUCGGCCGCCACUGACAUGAGGAUCACCCAUGUACAUGAGGAUCACCCAUGUUGUAACAGGACCGGGACUAGGAUGC	–	–	99.7 nM	49.5 nM
AAUUAUCAGUCGGCCGCCACUGACACAUGAGGAUCACCCAUGUAAUAUGGGUAAAAUUAACUGAACAGGACCGGGACAAAUGCUA	–	–	381 nM	649 nM
AAUAAUAAGAAUAACGUACCAGGUGAUCAACGAGGACCGGUACGGCCGCCACUCGAAACAUGAGGAUCACCCAUGUAAUAACAAU	83.4 nM	58.3 nM	–	–
UAGUCCGCGACGGCCGCCACUCGCUGAUGCACAUGUGUCCGGGACAUGAGGAUCACCCAUGUUUCGAGGACCGGGUCGAUCCUAA	–	–	78.2 nM	57 nM
AGAUUCGACACGGCCGCCACUCGUGACGGAUUUCCGAGUGUCGAACAUGAGGAUCACCCAUGUCCGAGGACCGGGUGUUGAGUCU	34.1 nM	522 nM	–	–
CCAUCUUCAUCGGCCGCCACUGAACCAAGGAGACAUGAGGAUCACCCAUGUAUGGGAAACCAUCAUAGGACCGGGAUGAAGGUGG	–	–	36.1 nM	30.9 nM
GGGUCAGGCGCGGCCGCCACUGCGGUGAUGUGACAUGAGGAUCACCCAUGUUGUCAUGUGGCACAUAGGACCGGGCGCCUGGCCC	29.2 nM	31.6 nM	–	–
